# Assay results as given in PMC5568800 (Investigative ophthalmology & visual science, 2009).
# Where two headings read alike, the source gives them in different places.
# Columns and labels:
# [1] = target: W450F X2IRBP; experiment: Titration monitoring enhancement of retinol fluorescence, W450F mutant; assay type: binding, Xenopus
# In short: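 All-trans retinol titration of the E. coli-expressed, TEV-cleaved Xenopus X2IRBP mutant, read as retinol fluorescence enhancement (ex 330 nm, em 480 nm). Nonspecific signal was subtracted using a titration into fluorescence-matched NAT solution, and the inner filter effect was corrected graphically. Three independent titrations were averaged. Kd from a nonlinear least-squares fit assuming a single type of noninteracting site.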
# [2] = target: X2IRBP (second module of Xenopus IRBP), wild-type sequence; assay type: binding; details: read-out: Kd, Enhancement
# In short: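 Purified X2IRBP (Xenopus IRBP 313–612; His-fusion, TEV-cleaved, Ni and anion-exchange purified; quantified by A280 and amino acid analysis) was titrated with all-trans or 11-cis retinol. 11-cis retinol was made by NaBH4 reduction of 11-cis retinal. For all-trans, nonspecific signal from titration into fluorescence-matched NAT was subtracted and three independent titrations were averaged. Kd came from a nonlinear least-squares single-site-class fit.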
# [3] = target: X2IRBP (second module of Xenopus IRBP), wild-type sequence; experiment: Titration monitoring quenching of tryptophan; assay type: binding; details: read-out: Kd, Quenching, excitation 280 nm, emission 340 nm
# In short: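 Purified X2IRBP (Xenopus IRBP 313–612, TEV-cleaved His-fusion, Ni plus Q Sepharose purified) was titrated with all-trans or 11-cis retinol (ethanol stocks). Protein fluorescence at 340 nm (excitation 280 nm) was normalized to maximal quenching. All-trans data were averaged over three independent titrations. Kd and N came from a nonlinear least-squares fit to a noninteracting single-site-class binding equation.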
# [4] = target: W587F X2IRBP; experiment: Titration monitoring quenching of tryptophan fluorescence, W587F mutant; assay type: binding, Xenopus
# [5] = target: W587F X2IRBP; experiment: Titration monitoring enhancement of retinol fluorescence, W587F mutant; assay type: binding, Xenopus; details: read-out: Kd, Enhancement, 11-cis retinol, excitation 324 nm, emission 475 nm, Figure 7
# In short: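 The W587F mutant was introduced into X2IRBP-pET30 by site-directed mutagenesis, sequence-verified, then expressed in E. coli BLR(DE3) (1 mM IPTG, 22°C, 18 h) and purified by Ni-affinity, TEV cleavage and Q Sepharose. 11-cis retinol, made by NaBH4 reduction of 11-cis retinal and HPLC-checked, was titrated in. Kd came from a nonlinear least-squares single-site-class fit.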
# [6] = tested on: X2IRBP; assay type: binding, Xenopus; details: oleic acid 0.67 to 2.66 μM; X2IRBP 1 μM; retinol fluorescence enhancement
# In short: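 X2IRBP (1 μM; recombinant Xenopus, tag removed by TEV) titrated with all-trans or 11-cis retinol in the presence of oleic acid at 0.67 to 2.66 μM. Binding followed by retinol fluorescence enhancement (ex 330 nm, em 480 nm).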
# [7] = tested on: W450F X2IRBP; experiment: Titration monitoring quenching of tryptophan fluorescence, W450F mutant; assay type: binding, Xenopus; details: all-trans retinol, excitation 280 nm, emission 340 nm
# In short: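 Intrinsic tryptophan fluorescence quenching (ex 280 nm, em 340 nm) of tag-free recombinant Xenopus X2IRBP mutants during all-trans retinol titration. Signal normalized to the maximum quenching. Runs alternated between the W450F and W587F proteins, three titrations each, and were averaged. Binding parameters from a nonlinear least-squares fit to a single-class, noninteracting-site equation.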
# [8] = target: W450F X2IRBP; experiment: Energy transfer titration, W450F mutant; assay type: binding, Xenopus; details: read-out: Kd, Energy Transfer, all-trans retinol, Figure 4
# In short: (§1)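 Tag-free Xenopus IRBP second module (residues 313–612; His-tag cut by TEV protease), expressed in E. coli BLR(DE3) at 22°C for 18 h and purified on nickel then Q Sepharose columns. Titrated with all-trans retinol (fresh ethanol stock) and read by energy transfer (ex 280 nm, em 480 nm). Runs alternated between the two mutants, three per mutant, then averaged. Kd and N from a nonlinear least-squares fit to a single-class, noninteracting-site equation.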
# [9] = target: X2IRBP (second module of Xenopus IRBP), wild-type sequence; experiment: Energy transfer titration, X2IRBP of wild-type sequence; assay type: binding; details: read-out: Kd, Energy Transfer; all-trans retinol; excitation 280 nm, emission 480 nm; Figure 4
# In short: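 X2IRBP (Xenopus IRBP residues 313–612) was expressed in E. coli BLR(DE3) as a His-tag fusion, TEV-cleaved, and purified by Ni-affinity and Q Sepharose. Concentration was set by A280 and amino acid analysis. All-trans retinol from fresh ethanol stocks was titrated in. Three independent titrations were averaged. Kd and N came from a nonlinear least-squares fit assuming a single class of noninteracting sites.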
# [10] = target: W587F X2IRBP; experiment: Energy transfer titration, W587F mutant; assay type: binding, Xenopus; details: read-out: Kd, Energy Transfer, all-trans retinol, Figure 4
# In short: as §1
# [11] = 11-cis retinol, X2IRBP of wild-type sequence, Figure 6
smiles,measurement,setting,value
CC1=C(/C=C/C(C)=C/C=C\C(C)=C\CO)C(C)(C)CCC1 [11-cis retinol],Kd,"[1]; read-out: Kd, Enhancement, 11-cis retinol, excitation 324 nm, emission 475 nm, Figure 7",218 ± 62 nM
same,Kd,[2]; [11],77 ± 15 nM
same,Kd,[3]; [11],42 ± 9 nM
same,Kd,"[4]; read-out: Kd, Quenching, 11-cis retinol, excitation 280 nm, emission 340 nm, Figure 7",24 ± 10 nM
same,Kd,[5],132 ± 56 nM
CCCCCCCC/C=C\CCCCCCCC(=O)O [oleic acid],Manner of inhibition of 11-cis and all-trans retinol binding to X2IRBP,[6],noncompetitive
CC1=C(/C=C/C(C)=C/C=C/C(C)=C/CO)C(C)(C)CCC1 [all-trans retinol],Kd,"[1]; read-out: Kd, Enhancement, all-trans retinol, titrations of Figure 4",450 ± 110 nM
same,Quenching of tryptophan fluorescence (result in words),[7],No significant quenching
same,Kd,[8],290 ± 80 nM
same,Kd,"[2]; all-trans retinol, excitation 330 nm, emission 480 nm, Figure 4",70 ± 20 nM
same,Kd,"[3]; all-trans retinol, Figure 4",8 ± 3 nM
same,Kd,[9],33 ± 8 nM
same,Kd,"[4]; read-out: Kd, Quenching, all-trans retinol, titrations of Figure 4",50 ± 10 nM
same,Kd,[10],100 ± 10 nM
